Experimental data from different studies.
Target: Mitogen-activated protein kinase 13 (MAPK13, Homo sapiens, UniProt O15264)
Sequence (O15264 1-365, as in one of the studies): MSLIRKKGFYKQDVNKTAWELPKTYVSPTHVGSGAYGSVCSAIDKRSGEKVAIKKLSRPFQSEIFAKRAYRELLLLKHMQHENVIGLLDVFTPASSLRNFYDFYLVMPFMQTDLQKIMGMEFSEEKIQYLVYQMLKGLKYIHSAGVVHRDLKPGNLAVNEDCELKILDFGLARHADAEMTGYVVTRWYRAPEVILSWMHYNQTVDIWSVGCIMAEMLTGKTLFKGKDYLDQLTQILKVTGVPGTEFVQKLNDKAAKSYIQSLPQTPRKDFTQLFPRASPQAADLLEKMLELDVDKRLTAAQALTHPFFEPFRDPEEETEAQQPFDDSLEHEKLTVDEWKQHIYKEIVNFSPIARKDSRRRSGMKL

SMILES	read-out	technique	concentration	remaining binding
O=C(NCCCN1CCOCC1)c1ccc(Nc2nccc(-c3cc4ccccc4s3)n2)cc1	binding	competition with immobilised ligand	1 µM	100%
CN1CCN(c2cnc3c(C4CCN(C(=O)c5ccc(OC(F)(F)F)cc5N)CC4)ncnc3c2)CC1	cell-free assay	competition with immobilised ligand	1 µM	100%
CN(CCCC(F)(F)F)c1nccc(-c2cnn3ncccc23)n1	binding		1 µM	100%
NS(=O)(=O)c1cc(NC(=O)C2(c3ccccc3Cl)CC2)ccc1Oc1cccc(Cl)c1	cell-free assay	competition with immobilised ligand	1 µM	88%
CNC(=O)[C@@H]1CC[C@@H](n2c(-c3ccc4cnccc4c3)nc3ccc(C(=O)NCc4cccc(C(N)=O)c4)cc32)C1	binding	competition with immobilised ligand	1 µM	100%
Cc1cnn2ncc(-c3ccnc(N(C)C)n3)c2c1	binding		1 µM	100%
COc1ccc2c(c1)O[C@H](c1ccc(OC)c(OC)c1)C[C@@H]2NC(=O)C1(c2ccc3c(c2)OC(F)(F)O3)CC1	cell-free assay	competition with immobilised ligand	1 µM	100%
c1cnn2ncc(-c3ccnc(N4CCC45COC5)n3)c2c1	binding		1 µM	78%
CN([C@@H]1CCc2c(CC(=O)O)c3cc(S(C)(=O)=O)ccc3n2C1)S(=O)(=O)c1ccc(F)cc1	cell-free assay	competition with immobilised ligand	1 µM	68%
CN(C)c1ncc(F)c(-c2cnn3ncccc23)n1	binding		1 µM	96%
O=C(O)[C@H]1[C@H](Cn2nnc3ccccc3c2=O)CC[C@@H]1C(=O)c1ccc(OCCC2CCOCC2)cc1	cell-free assay	competition with immobilised ligand	1 µM	97%
CC1CCCN1c1nccc(-c2cnn3ncccc23)n1 (stereo not shown)	binding		1 µM	100%
O=C(NCCCN1CCOCC1)c1ccc(Nc2ncc(Cl)c(-c3ccc(Cl)s3)n2)cc1	binding	competition with immobilised ligand	1 µM	100%
FC(F)(F)Oc1cccc(-c2cnc3ccc(-c4ccncc4)nn23)c1	cell-free assay	competition with immobilised ligand	5 µM	97%
O=C(NCC1CCOCC1)c1n[nH]cc1NC(=O)c1c(F)cccc1F	binding	competition with immobilised ligand	1 µM	100%
Cc1c[nH]c2nccc(Oc3c(F)cc(Nc4cc(Cl)nc(N)n4)cc3F)c12	cell-free assay	competition with immobilised ligand	0.1 µM	89%
COc1ncc2cc3ccccc3nc2c1C#N	cell-free assay	competition with immobilised ligand	5 µM	79%
O=C(c1ccc(Nc2ncc(Cl)c(-c3cc4ccccc4s3)n2)cc1)N1CCC(N2CCCC2)CC1	binding	competition with immobilised ligand	1 µM	100%
C[C@H]1CCN(c2nccc(-c3cnn4ncccc34)n2)C1	binding		1 µM	83%
C[C@@]1(Cc2ccc(C#N)cc2)C(=O)N(c2cc(Cl)cc(Cl)c2)c2ncc(C(=O)NC3(c4nc(C5CCC5)no4)CC3)n21	cell-free assay	competition with immobilised ligand	1 µM	100%
N[C@H]1CCN(c2nccc(-c3cnn4ncccc34)n2)C1	binding		1 µM	84%
COc1cnc(Nc2cccc(S(N)(=O)=O)c2)nc1N1CCN(c2ccccc2)CC1	binding	competition with immobilised ligand	1 µM	100%
